This passage reports cytotoxicity results from ChEMBL document CHEMBL4513216, “Probing the Open Global Health Chemical Diversity Library for Multistage-Active Starting Points for Next-Generation Antimalarials” (ACS Infect Dis, 2020).

This data set is described as follows: Toxicity liver stage against HepG2, at 10uM. In kind it is cell-based. Also on record: test concentration 10 uM, cell line HepG2-A16-CD81EGFP. The following applies: human, HepG2-A16-CD81EGFP cells; read-out: INHIBITION
The method, boiled down: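 Uninfected HepG2-A16-CD81EGFP cells, 3 × 10^3 per well, 1536-well, plated on prespotted compound at 10 μM final, parasite-free screening media added to match infected plates; puromycin 10 μM positive, DMSO 0.5% negative; run in parallel with 48 h PbLuc assay at 37 °C, 5% CO2; viability by CellTiter-Glo luminescence, normalized to controls.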
Consider `NS(=O)(=O)c1cccnc1NCc1ccco1`, for which the cytotoxicity at 10 µM is -8.21%. Next, `COCC(=O)N[C@H]1C[C@@H](Cc2cc(CN3CCCCC3)on2)C1(C)C`: -8.12%. Next, `Cc1cccc(CNC[C@H]2Cn3ccnc3CO2)n1`: 3.15%; `CCOc1cc(N2CCN(C(=O)c3ccc(OC)cc3)CC2)nc(C)n1`: -10.2%; `Cc1ccc(-c2csc3c(=O)[nH]c(N4CCCC(C(N)=O)C4)nc23)cc1` (configuration not stated): -3.09%. With `Cc1ccc(S(=O)(=O)NCC(O)c2ccoc2)s1` (configuration not stated), the cytotoxicity at 10 µM was -8.18%. The same measure for `CCOCC(=O)NCCn1ccc(-c2ccccn2)n1`: 11.4%; for `CCn1c2c(ccc1=O)CC(N)CC2` (configuration not stated): -1.72%.

As for `O=C(NCC1CC1)C1CCC2(CCNCC2)C1` (configuration not stated), the cytotoxicity at 10 µM was found to be 1.91%. Next, `CC[C@@H]1N(CC2CCC2)CCC[C@]12CCC(=O)N2Cc1ccncc1`: 7.12%; `CCc1cnc(N2C[C@H]3CN(Cc4ccc(OC)cc4)C(=O)[C@H]3C2)nc1`: 11.6%. The same measure for `COCCN1CCC2(CC1)CC(CC(N)=O)c1ccc(F)cc12` (configuration not stated): 8.98%. Next, `O=C(c1cnccn1)N1CCCC2(CCCN2Cc2cccnc2)C1` (configuration not stated): -1.01%. Regarding `CO[C@@H]1CCN(c2ncccn2)[C@H]1Cc1ccccc1`, the cytotoxicity at 10 µM was -0.651%.

As to `COc1ccc(-n2ncc(C(=O)NCC3COC(C)(C)O3)c2N)cc1` (configuration not stated), the cytotoxicity at 10 µM was 3.97%. The same measure for `CS(=O)(=O)N1CCCC12CCCN(S(=O)(=O)c1cc(F)cc(F)c1)C2` (configuration not stated): 10.9%. Next, `O=C(CCn1cc(Cl)cn1)Nc1ccc2c(c1)OCCO2`: -2.18%. Next, `Cn1nc(C(=O)N2CCOCC2)cc1C(=O)Nc1ccc(Cl)cc1Cl`: -7.41%; `O=C(c1cc(-c2ccco2)cs1)N1CCOCC1`: 4.81%; `Cc1cc(-c2ccc(=O)n(C3CCN(S(C)(=O)=O)CC3)n2)c(C)o1`: 3.62%.

For `O=C(O)[C@@H]1CCN(C(=O)c2ccccn2)[C@@H]1c1ccc(F)cc1`, the cytotoxicity at 10 µM worked out at 4.16%.

For the molecule `CC(C)N1CCC(c2n[nH]cc2S(C)(=O)=O)CC1`, the cytotoxicity at 10 µM was -7.22%. As to `CC(=O)N1CCN(C(=O)C2CCN(c3cccnn3)C2)CC1` (configuration not stated), the cytotoxicity at 10 µM is -17.6%.

Take `CCC(CC)C(=O)N1CCN(Cc2cc(-c3ccncc3)nn2C)CC1`: the cytotoxicity at 10 µM was -27.9%. The same measure for `COC(=O)CN1CCC(C(F)(F)F)CC1`: 8.12%; for `COc1cccc(C(C)N2CCN(S(=O)(=O)CCCF)CC2)c1` (configuration not stated): 2.5%.

As to `CS(=O)(=O)CCNC(=O)N1CC2(CCCC2)c2ccccc21`, the cytotoxicity at 10 µM was found to be 0.883%. Next, `CC(C)CNC(=O)Nc1cccc(OCC#N)c1`: -0.353%; `CN(CC(=O)Nc1nc2c(s1)CCC2)C(=O)c1cccs1`: -10.3%; `CCn1nc(C)c(CNC(=O)NCC(C)(O)c2ccc(C)o2)c1C` (configuration not stated): 10.5%. Next, `COc1c(C)cnc(CNC(=O)c2cnc3onc(C)c3c2)c1C`: 26.3%. The same measure for `c1ccc(NCc2cccc(OCCN3CCOCC3)c2)nc1`: 0.174%; for `O=C(NCc1ccccc1CN1CCCC1=O)Nc1nncs1`: -2.82%; for `CCc1noc(C)c1C(=O)Nc1cnn(CC(=O)NC2CCCC2)c1`: -3.08%. Take `O=C(NCc1cccc(F)c1)NC1CCCN(c2ncccn2)C1` (configuration not stated): the cytotoxicity at 10 µM was -0.7%. Turning to `CCOc1ncccc1NC(=O)c1cc(C)sc1C`, the cytotoxicity at 10 µM was -6.81%. The same measure for `CC(C)CC(=O)N1CCCC1c1ccsc1` (configuration not stated): 2.96%; for `CC(C)c1nc2c(n1C)CCN(CCS(=O)(=O)c1ccccc1)C2`: 5.11%. As to `Cc1cc(NCC(=O)NCC(F)(F)F)nc(-c2ccncc2)n1`, the cytotoxicity at 10 µM stood at 6.45%. The same measure for `Cc1c(Cl)cccc1S(=O)(=O)NCc1cnc(N(C)C)n1C`: -6.31%; for `NC(=O)CN(Cc1ccc(Br)cc1)C(=O)c1cccnc1`: 9.49%; for `Cc1cccc(NC(=O)N(CCC(F)(F)F)C[C@H](O)CO)c1`: 4.3%. Next, `CCCn1ccc2cc(NC(=O)CC3CCCO3)ccc21` (configuration not stated): -3.45%. Next, `COc1ccccc1CN(Cc1nc(CC(C)C)no1)C1CC1`: 4.93%; `CC(O)CN1CCN(C(=O)CCOc2ccccc2F)CC1` (configuration not stated): 3.66%; `Cc1nc(C2CCCN2C(=O)CCCOc2cccc(F)c2)no1` (configuration not stated): 5.09%. Consider `Cc1ccc(C(=O)NCCS(C)(=O)=O)c(=O)[nH]1`, for which the cytotoxicity at 10 µM was -9.32%. The same measure for `CC(=O)Nc1c(C)cnn1Cc1cc(F)ccc1F`: 25.3%; for `FC(F)(F)COCCN1CCCC(c2noc(C3CC3)n2)C1` (configuration not stated): 3.3%; for `O=C(NCc1ccccc1CN1CCC(O)CC1)Nc1ccncc1`: -13.1%. On to `Fc1ccc2c(c1)C(NCc1nnc3n1CCCCC3)CCCO2` (configuration not stated), for which the cytotoxicity at 10 µM was -9.52%. As to `Cc1cc(CN(C)C(=O)C2CCCN(C(=O)c3cccs3)C2)no1` (configuration not stated), the cytotoxicity at 10 µM is -17%. The same measure for `CS(=O)(=O)NCC1CCCN(C(=O)Nc2cccnc2N2CCCC2)C1` (configuration not stated): 3.85%; for `CC(C)NC(=O)Nc1ccc(CS(=O)(=O)C(C)(C)C)cc1`: -1.97%; for `COCCN1C(=O)CC(N2CCN(c3ccc(OC)cc3)CC2)C1=O` (configuration not stated): -12.6%. As to `CCC(=O)N1CCCC(c2nc(-c3cccnn3)no2)C1` (configuration not stated), the cytotoxicity at 10 µM is -6.45%. The same measure for `O=C(O)[C@@H]1CN(C(=O)CSCC2CC2)C[C@H]1c1ccncc1`: -17.6%.

Regarding `CN(C)S(=O)(=O)NCc1cccnc1Oc1ccc(F)c(F)c1`, the cytotoxicity at 10 µM is 3.05%. Next, `CCc1ccc(CN2CCC(c3ccccc3C(=O)O)C2)nc1` (configuration not stated): 1.69%; `CCC(=O)N1CCCC(C(=O)NCc2noc(Cc3ccccc3)n2)C1` (configuration not stated): -1.15%; `Cc1ccc(N2CCC(C(=O)O)(n3ccc(C(C)C)n3)CC2)nn1`: -3.64%.

As for `COc1ccccc1-n1nc(CC(C)C)nc1Cc1nnc(N)s1`, the cytotoxicity at 10 µM was found to be 6.17%. The same measure for `NC(=O)N1CCCC(c2nc(-c3cccnn3)no2)C1` (configuration not stated): -1.31%; for `COCC(=O)N1CCCN(Cc2cc(C(C)C)no2)CC1`: 5.97%; for `Cc1ccc(C2(CN(C)Cc3snnc3C)CCNCC2)nc1`: -0.355%. Next, `CNCCN1C(=O)CC[C@H]2CN(c3ncc(F)cn3)CC[C@H]21`: 1.68%; `O=C(O)c1cc2n(n1)CCCN(C(=O)CCc1c[nH]c3ccccc13)C2`: 3.77%; `CC(c1nccs1)N(C)Cc1ccc(CCC(C)(C)O)cc1` (configuration not stated): 2.55%. Next, `COCCN1CCCC2(CCN(c3cc(C)c(C#N)c(C)n3)C2)C1=O` (configuration not stated): 2.7%; `CCCn1cc(-c2cc(C(=O)N(C)C)c3cccc(C)c3n2)cn1`: 5.11%. Turning to `COCCN(Cc1sccc1C)C(=O)C1CCN(C(C)C)CC1`, the cytotoxicity at 10 µM was -2.72%. Next, `N#Cc1cccc(C(=O)N2CCCC(C(=O)CCc3ccccc3)C2)c1` (configuration not stated): 0.488%; `CS(=O)(=O)NCCC1CN(Cc2ccccc2F)CCO1` (configuration not stated): -7.31%. The same measure for `Cc1nc(N2CCCCC2)ncc1C(=O)N1CC(C)(C)[C@@](C)(O)C1`: 1.41%; for `COc1cccc(CN2CCC(c3nccn3C(C)C)CC2)c1`: -8.37%. Next, `Cc1cc(C)c(C(=O)N2CCOCC2c2c(C)n[nH]c2C)o1` (configuration not stated): -4.01%; `CN(Cc1ccccc1)CC(O)Cn1cnc2cc(F)ccc2c1=O` (configuration not stated): -5.28%; `O=C(NCC1CCOC1)Nc1ccc(Oc2cccc(F)c2)nc1` (configuration not stated): -5.01%. Take `Cc1ccc(-c2cc(C(=O)NCCN3CCCS3(=O)=O)[nH]n2)cc1`: the cytotoxicity at 10 µM was -7.57%.

In the case of `Cc1cn2nc(N3CCCC3Cn3cncn3)sc2n1` (configuration not stated), the cytotoxicity at 10 µM is -18.3%. The same measure for `O=C(CCSc1ccccc1)NS(=O)(=O)c1ccc2c(c1)OCCO2`: -5.69%; for `CC(=O)N1CCN(C(=O)CCCc2nc(C(C)C)no2)CC1`: -9.34%. Next, `COc1ccc(OCCN(C)C(=O)NC(C)c2nncn2C)cc1` (configuration not stated): 1.08%; `COc1ccccc1CN1C[C@@H]2COC[C@]2(COc2cccnc2)C1`: 6.24%; `CO[C@H]1CCN(S(=O)(=O)c2cn(C)cn2)[C@H]1Cc1ccccc1`: 6.19%. Next, `O=C(NC1COC2(CCN(Cc3ccccn3)CC2)C1)c1ccccn1` (configuration not stated): -4.74%; `Cn1cncc1C(=O)N1CCOC2(COCCN(CC3CC3)C2)C1` (configuration not stated): 9.17%; `CCN1CC2(CC1=O)CN(Cc1ccccn1)CCN(C(C)=O)C2` (configuration not stated): -1.07%. As to `COCC1CN(Cc2ccc(C)o2)Cc2nnn(CC3CC3)c21` (configuration not stated), the cytotoxicity at 10 µM is -9.96%. The same measure for `CC(=O)N1CCC2(CC1)COCCN2CCN(C)C`: -7.98%.

For `CC1c2ncc(CNC(=O)C3CC3)n2CCN1Cc1cnn(C)c1` (configuration not stated), the cytotoxicity at 10 µM was -20.2%.

Consider `CC(C)NC(=O)[C@H]1C[C@@H]2[C@@H](C1)OCCN2Cc1cccs1`, for which the cytotoxicity at 10 µM worked out at 10.3%. As for `O=C(NCC1CC1)c1n[nH]c2c1CNCC2`, the cytotoxicity at 10 µM was determined as 4.14%.

`c1ccc(CN2CCN3C[C@H](Oc4cncnc4)C[C@H]3C2)nc1`: the cytotoxicity at 10 µM was -99.8%. The same measure for `CNC(=O)[C@@H](C1CCCCC1)N1CCC[C@H]1C(=O)N(C)CCN(C)C`: -0.39%. Next, `CN(C)C(=O)CN1CC[C@H]2[C@H]1CCN2c1ncccn1`: 8.28%. The same measure for `CCn1cc(-n2cc3nc(N)[nH]cc-3c2=O)cn1`: 3.15%.
